Data as given in ChEMBL document CHEMBL2380254, “Optimization of tocotrienols as antiproliferative and antimigratory leads” (Eur J Med Chem, 2013).

What was measured:
M14 = assay: Growth inhibition of human M14 cells assessed as cell growth at 10 uM after 48 hrs by sulforhodamine B assay; type: functional; conditions: M14, 48 h, read-out: Activity
Procedure, shortened: (§1)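 NCI-60 single-dose screen at 10 µM: cells in RPMI 1640 with 5% FBS, preincubated 24 h, then exposed 48 h at 37 °C. TCA fixation (16% final for suspension cells), SRB staining, absorbance 515 nm. Percent growth relative to time-zero and untreated control plates; negative values indicate cell kill.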

NCI-H226 [1] = assay: Growth inhibition of human NCI-H226 cells after 48 hrs by sulforhodamine B assay; type: functional; conditions: NCI-H226, 48 h
Procedure, shortened: (§2)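 NCI-60 panel cells grown in RPMI 1640 with 5% FBS and 2 mM L-glutamine, seeded at 5000–40,000 cells/well and preincubated 24 h. Five 10-fold dilutions (0.001–100 µM) from DMSO stocks were added for 48 h at 37 °C. Adherent cells were fixed with cold TCA (10% final) for 60 min at 4 °C, stained with 0.4% SRB, and read at 515 nm. GI50 was set where 100×(T−T0)/(C−T0)=50.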

CAKI-1 = assay: Growth inhibition of human CAKI-1 cells after 48 hrs by sulforhodamine B assay; type: functional; conditions: CAKI-1, 48 h
Procedure, shortened: (§3)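 NCI-60 screen: cells in RPMI 1640 with 5% FBS and 2 mM glutamine, 5000–40,000 cells/well, preincubated 24 h. Five concentrations (10-fold dilutions; 100 to 0.001 µM) applied for 48 h at 37 °C. TCA fixation, SRB stain, absorbance at 515 nm. Time-zero plates included; GI50 where 100×(T−T0)/(C−T0)=50.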

MDA-MB-231 = assay: Growth inhibition of human MDA-MB-231 cells after 48 hrs by sulforhodamine B assay; type: functional; conditions: MDA-MB-231, 48 h; procedure, shortened: as §2
TK-10 = assay: Growth inhibition of human TK10 cells assessed as cell growth at 10 uM after 48 hrs by sulforhodamine B assay; type: functional; conditions: TK-10, 48 h, read-out: Activity
Procedure, shortened: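 Single-dose NCI-60 test at 10 µM. Cells were grown in RPMI 1640 with 5% FBS and 2 mM L-glutamine, preincubated 24 h, with T0 plates TCA-fixed. Exposure was 48 h at 37 °C, 5% CO2. Cells were fixed with cold TCA (final 10%, 4 °C, 60 min), stained with SRB and read at 515 nm. Percent growth was taken relative to T0 and untreated control; negative values denote cell kill.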

HL-60(TB) = assay: Growth inhibition of human HL-60(TB) cells assessed as cell growth at 10 uM after 48 hrs by sulforhodamine B assay; type: functional; conditions: HL-60, 48 h, read-out: Activity
Procedure, shortened: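 NCI-60 single-dose screen run at 10 µM on HL-60(TB) suspension cells in RPMI 1640 with 5% FBS and 2 mM L-glutamine. Cells were preincubated for 24 h, with a time-zero plate fixed then. Exposure lasted 48 h at 37 °C. Settled cells were fixed with TCA (16% final), stained with SRB and read at 515 nm. Percent growth is relative to control and T0.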

LOX IMVI = assay: Growth inhibition of human LOXIMVI cells after 48 hrs by sulforhodamine B assay; type: functional; procedure, shortened: as §3
SF-539 = assay: Growth inhibition of human SF539 cells assessed as cell growth at 10 uM after 48 hrs by sulforhodamine B assay; type: functional; conditions: SF-539, 48 h, read-out: Activity
Procedure, shortened: (§4)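 Single-dose NCI-60 screen: adherent cells in RPMI 1640 with 5% FBS were exposed to 10 µM for 48 h at 37 °C after a 24 h preincubation. They were fixed in situ with cold TCA (10% final), stained with 0.4% SRB in 1% acetic acid, solubilized in 10 mM Tris base, and read at 515 nm. Percent growth was taken relative to time-zero and control plates.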

Malme-3M = assay: Growth inhibition of human MALME-3M cells after 48 hrs by sulforhodamine B assay; type: functional; procedure, shortened: as §2
HOP-62 [2] = assay: Growth inhibition of human HOP62 cells assessed as cell growth at 10 uM after 48 hrs by sulforhodamine B assay; type: functional; conditions: HOP-62, 48 h, read-out: Activity; procedure, shortened: as §1
SR = assay: Growth inhibition of human SR cells after 48 hrs by sulforhodamine B assay; type: functional
Procedure, shortened: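 Suspension leukemia line in RPMI 1640 with 5% FBS and 2 mM L-glutamine, NCI-60 five-dose format ([…]), 48 h at 37 °C. Settled cells were fixed with 80% TCA (final 16%), stained with SRB and read at 515 nm. GI50 is where 100×(T−T0)/(C−T0)=50, with T0 measured at dosing.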

SN12C = assay: Growth inhibition of human SN12C cells after 48 hrs by sulforhodamine B assay; type: functional
Procedure, shortened: (§5)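 NCI-60 five-dose screen. Cells were grown in RPMI 1640 with 5% FBS and 2 mM L-glutamine, plated at 5000–40,000 cells/well and incubated 24 h before dosing, with T0 plates TCA-fixed. DMSO stocks were diluted to doses of […] and exposed 48 h at 37 °C, 5% CO2. Cells were fixed with cold TCA (final 10%, 60 min, 4 °C), stained with 0.4% SRB in 1% acetic acid for 10 min, solubilized in 10 mM trizma base and read at 515 nm. GI50 is where 100×(T−T0)/(C−T0)=50.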

KM12 = assay: Growth inhibition of human KM12 cells assessed as cell growth at 10 uM after 48 hrs by sulforhodamine B assay; type: functional; conditions: KM12, 48 h, read-out: Activity; procedure, shortened: as §1
HOP-62 [3] = assay: Growth inhibition of human HOP62 cells after 48 hrs by sulforhodamine B assay; type: functional; conditions: HOP-62, 48 h; procedure, shortened: as §3
UACC-257 = assay: Growth inhibition of human UACC257 cells after 48 hrs by sulforhodamine B assay; type: functional; conditions: UACC-257, 48 h; procedure, shortened: as §5
HOP-92 = assay: Growth inhibition of human HOP92 cells assessed as cell growth at 10 uM after 48 hrs by sulforhodamine B assay; type: functional; conditions: HOP-92, 48 h, read-out: Activity; procedure, shortened: as §1
UO-31 = assay: Growth inhibition of human UO31 cells after 48 hrs by sulforhodamine B assay; type: functional; conditions: UO-31, 48 h; procedure, shortened: as §5
NCI-H522 = assay: Growth inhibition of human NCI-H522 cells after 48 hrs by sulforhodamine B assay; type: functional; conditions: NCI-H522, 48 h; procedure, shortened: as §2
RXF 393 = assay: Growth inhibition of human RXF393 cells after 48 hrs by sulforhodamine B assay; type: functional; conditions: RXF 393, 48 h; procedure, shortened: as §2
NCI-H226 [4] = assay: Growth inhibition of human NCI-H226 cells assessed as cell growth at 10 uM after 48 hrs by sulforhodamine B assay; type: functional; conditions: NCI-H226, 48 h, read-out: Activity; procedure, shortened: as §4
MCF7 = assay: Antiproliferative activity against human MCF7 cells by MTT assay; type: functional, cell-based
Procedure, shortened: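 Cells plated at 8 × 10^3/well (MDA-MB-231) or 10^4/well (MCF7) in 96-well plates. Compounds fed in media with 5% FBS (MDA-MB-231) or 1% FBS (MCF7). MTT read-out of viable cells.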

Structure (SMILES) | growth at 10 µM (M14) [%] | GI50 (NCI-H226 [1]) [µM] | GI50 (CAKI-1) [µM] | GI50 (MDA-MB-231) [µM] | growth at 10 µM (TK-10) [%] | growth at 10 µM (HL-60(TB)) [%] | GI50 (LOX IMVI) [µM] | growth at 10 µM (SF-539) [%] | GI50 (Malme-3M) [µM] | growth at 10 µM (HOP-62 [2]) [%] | GI50 (SR) [µM] | GI50 (SN12C) [µM] | growth at 10 µM (KM12) [%] | GI50 (HOP-62 [3]) [µM] | GI50 (UACC-257) [µM] | growth at 10 µM (HOP-92) [%] | GI50 (UO-31) [µM] | GI50 (NCI-H522) [µM] | GI50 (RXF 393) [µM] | growth at 10 µM (NCI-H226 [4]) [%] | also measured
CC(C)=CCC/C(C)=C/CC/C(C)=C/CC[C@]1(C)CCc2c3c(cc(C)c2O1)OCN(C1CCN(Cc2ccccc2)CC1)C3 | 50.1 | 2.21 | 1.6 | 1.63 | 82.5 | -18.9 | 0.337 | 80.6 | 2.13 | 111 | 0.217 | 1.46 | -44 | 1.82 | 2.24 | 37.4 | 1.51 | 1.81 | 1.22 | 101 | 
CC(C)=CCC/C(C)=C/CC/C(C)=C/CC[C@]1(C)CCc2c3c(c(C)c(C)c2O1)OCN(CCCCCO)C3 | 107 | 6.19 | 5.33 | 5.87 | 97.5 | 37.2 | 6.07 | 106 | 6.9 | 114 | 4 | 5.56 | 29.3 | 5.9 | 6.97 | 63.4 | 4.64 | 7.08 | 1.94 | 102 | IC50 (MCF7): > 20 µM
COc1ccc(CCN2COc3cc(C)c4c(c3C2)CC[C@@](C)(CC/C=C(\C)CC/C=C(\C)CCC=C(C)C)O4)cc1OC | -19.5 | 2 | 3.95 | 1.94 | 97.7 | 15.4 | 1.77 | 88.8 | 2.03 | -34.3 | 2.3 | 1.63 | -82.6 | 1.76 | 5.58 | 32.7 | 1.63 | 2.08 | 1.36 | 112 | 
CC(C)=CCC/C(C)=C/CC/C(C)=C/CC[C@]1(C)CCc2c3c(cc(C)c2O1)OCN(CCCCCO)C3 | 57.9 | 6.19 | 5.33 | 5.87 | 76.3 | 58.3 | 6.07 | 95 | 6.9 | 20.6 | 4 | 5.56 | 13 | 5.9 | 6.97 | 62.3 | 4.64 | 7.08 | 1.94 | 98.4 | IC50 (MCF7): 9.1 µM
CC(C)=CCC/C(C)=C/CC/C(C)=C/CC[C@]1(C)CCc2c3c(cc(C)c2O1)OCN(CCCCCCCCO)C3 | -94.7 | 5.17 | 4.07 | 1.1 | 51.2 | -57.3 | 0.622 | -94.4 | 7.15 | -99 | 0.785 | 1.54 | -88.1 | 2.7 | 0.656 |  | 3.46 | 3.75 | 0.551 | 50.2 | IC50 (MCF7): > 20 µM
CC(C)=CCC/C(C)=C/CC/C(C)=C/CC[C@]1(C)CCc2c3c(c(C)c(C)c2O1)OCN(CCCCO)C3 | 65.4 | > 10 | > 10 | 2.34 | 101 | 72.2 | 2.22 | 69.6 | > 10 | 75 | 2.47 | 7.98 | 27.3 | 5.95 | 1.73 |  | 8.83 | > 10 | 5.63 | 100 | IC50 (MCF7): > 20 µM
CC(C)=CCC/C(C)=C/CC/C(C)=C/CC[C@]1(C)CCc2c3c(cc(C)c2O1)OCN(CCc1ccc(O)cc1)C3 | 9.79 | 5.4 | 5.31 | 4.65 | 100 | 31.2 | 2.09 | 94.1 | 7.06 | -31.3 | 1.37 | 4.9 | -19.4 | 5.66 | 7.33 | 69.1 | 4.42 | 5.32 | 3.34 | 88.7 | IC50 (MCF7): 18.2 µM
CC(C)=CCC/C(C)=C/CC/C(C)=C/CC[C@]1(C)CCc2c3c(cc(C)c2O1)OCN(CCCO)C3 | 15.1 | 2.31 | 2.33 | 1.63 | 75.9 | 15.3 | 1.69 | 74.4 | 2.1 | -76.3 | 1.04 | 1.67 | -77.4 | 1.78 | 1.79 | 63.1 | 1.47 | 1.79 | 1.2 | 98.7 | IC50 (MCF7): > 20 µM
